Bioassay records as filed in PubChem BioAssay.
The list is not random: actives were taken first. Their share in the collection is about 7.2%.
PostGolgi ctrl: growth of the yeast control strain, post-Golgi counter-screen; efflux-deficient yeast background strain, growth absorbance A615, 16 h; inhibition, % at 10 µM; 98,000 tested, 5% active; AID 738
E coli WT exp: E. coli BW25113 growth inhibition, expanded screen | 98,000 tested, 0.15% active | OD600 absorbance | growth inhibition, % at 100 µM;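 active = growth inhibition above about 50% at one test dose, limit read from the data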;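 also: growth measured after 20 h incubation at 37 °C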
PLAP activator: activators of human placental alkaline phosphatase. P05187. 96,000 tested, 1.2% active. activation fold at 20 µM. purified PLAP enzyme, luminescent substrate read-out; active compounds read high; in the data active = activation fold above about 2
Target sequence (P05187 whole entry, looked up): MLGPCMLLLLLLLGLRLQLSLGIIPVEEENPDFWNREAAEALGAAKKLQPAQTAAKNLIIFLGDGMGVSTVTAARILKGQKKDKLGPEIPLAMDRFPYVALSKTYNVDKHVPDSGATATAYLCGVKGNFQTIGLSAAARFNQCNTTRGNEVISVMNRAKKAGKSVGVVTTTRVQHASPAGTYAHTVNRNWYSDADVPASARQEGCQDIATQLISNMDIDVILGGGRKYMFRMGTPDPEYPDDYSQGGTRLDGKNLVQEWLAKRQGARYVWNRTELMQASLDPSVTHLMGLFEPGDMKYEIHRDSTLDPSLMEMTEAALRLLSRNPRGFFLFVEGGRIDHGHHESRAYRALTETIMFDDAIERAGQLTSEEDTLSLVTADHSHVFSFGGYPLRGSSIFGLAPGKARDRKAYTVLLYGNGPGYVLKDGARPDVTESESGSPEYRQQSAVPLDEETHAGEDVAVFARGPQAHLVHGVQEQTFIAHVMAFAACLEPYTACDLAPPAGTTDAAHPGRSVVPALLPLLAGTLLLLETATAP
PostGolgi yeast: growth inhibition of a yeast mutant, post-Golgi transport screen; 98,000 tested, 0.9% active; post-Golgi transport phenotypic cell assay; inhibition, % at 10 µM;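 also: yeast cells grown in 1536-well plates; yeast grown about 18 h at 30C before absorbance read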
Ecoli tolC: blocks growth of E. coli BW25113 tolC mutant; 65,000 tested, 2.2% active; growth inhibition, % at 10 µM (by protocol); OD615;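 active = growth inhibition at or above a cutoff equal to the mean over every tested compound plus 3 SD, cut at about 60% in these data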;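 also: growth measured after 20 h incubation at 37 °C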
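signal = optical density read at 615 nm | test system = E. coli ΔtolC::kan strain BW25113 | timing = 20 h compound exposure of bacteria at 37 °C | buffer or medium = LB medium plus 50 µg/mL kanamycin | compound dosing = 10 µM final, single dose | evaluation = % inhibition of E. coli growth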
* = called active by the depositor; x = not tested or not shown. Rule as the data show it, unless noted: active = inhibition above about 30%; inactive = the rest.

SMILES	PostGolgi ctrl	E coli WT exp	PLAP activator	PostGolgi yeast	Ecoli tolC
Cc1cc(N2C(=O)C3CCCN3C2c2cccc(Cl)c2)no1 (stereo unspecified)	-2.8	-8.0	x	-4.0	-23.2
CC(C)CC1C(C#N)=C(N)Oc2c1c(=O)oc1ccccc21 (stereo unspecified)	40.8*	-1.0	0.9	-3.1	0.9
CN1CCN(C(=O)OC2c3nccnc3C(=O)N2c2ccc(Cl)cn2)CC1 (stereo unspecified)	x	x	x	x	-28.2
COc1ccc(CCN(C)Cc2c(F)cccc2F)cc1OC	-4.9	5.0	1.5	9.1	-6.8
Cc1cc(C)cc(N2C(=O)NC(=O)/C(=C\c3cccn3-c3ccc(Cl)cc3)C2=O)c1	-2.4	-8.0	1.2	4.4	x
CCCC(=O)NC(Oc1ccccc1Cl)C(Cl)(Cl)Cl (stereo unspecified)	3.9	9.0	1	13.8	x
O=C1CC(C(=O)N2CCC3(CC2)OCCO3)CN1CCc1ccccc1 (stereo unspecified)	31.6*	2.0	1.2	-4.2	-12.7
Cn1c(C(=O)O)c(CC(=O)N2CCN(Cc3ccccc3)CC2)c2ccccc21	2.6	1.0	1.7	1.7	-11.4
CCOC(=O)c1c(N)n(Cc2ccco2)c2nc3ccccc3nc12	47.1*	7.0	1.2	10.9	7.6
CCOC(=O)C(O)(c1ccc(N(CC)S(=O)(=O)c2ccccc2)cc1)C(F)(F)F (stereo unspecified)	38.5*	-2.0	0.9	5.0	52.5
Cc1nn(C)c(C)c1P(=S)(c1c(C)nn(C)c1C)N(C)C	40.4*	-1.0	0.8	9.9	-13.6
Cc1nc2c(c(C)nn2-c2ccccc2)c(C)c1CCC(=O)N1CCC2(CC1)OCCO2	33.7*	0.0	1.5	8.1	3.0
CC(=NCCN1CCCCC1)c1c(O)n(-c2ccc(Cl)cc2)c(=O)[nH]c1=O	4.1	0.0	1	-0.5	x
CCCCn1c(=O)c(C(=O)Nc2cnccn2)c(O)c2ccccc21	25.8	-5.0	1.6	7.2	98.8*
Cc1ccc(N2CCN(CCc3ccccc3)CC2)cc1	43.1*	7.0	1	7.0	x
CCCOC(=O)c1c(N)n(Cc2cccs2)c2nc3ccccc3nc12	47.6*	-9.0	0.9	1.6	x
Cc1cc(N2C(=O)C3CCCN3C2c2sccc2C)no1 (stereo unspecified)	-5.1	0.0	1.2	35.8*	-25.5
OC(COCc1ccc(Cl)cc1)CN1CC=C(c2ccccc2)CC1 (stereo unspecified)	15.4	24.0	1.5	63.3*	-2.3
Clc1cccc(Cl)c1C1N2CCCN12 (stereo unspecified)	-1.2	-1.0	1	-8.2	x
CCCCn1c(=O)c(C(=O)Nc2nc3ccccc3[nH]2)c(O)c2ccccc21	x	x	0.9	x	-7.8
Cc1cccc(NC(N)=S)c1	5.2	2.0	0.9	4.4	x
CN1C(=O)/C(=C/c2cccn2-c2ccc3ccccc3c2)C(=O)NC1=S	4.2	-13.0	0.9	97.8*	x
CN1CCc2nc3ccc(F)cc3c(C(N)=O)c2C1	10.2	0.0	1	-2.3	x
COC(=O)C1C2c3ccccc3OC1(C)N=c1s/c(=C/c3cnn(C)c3C)c(=O)n12 (stereo unspecified)	47.8*	-2.0	1.6	4.0	10.4
N#CC1=C(N)Oc2c(c(=O)oc3ccccc23)C1c1ccncc1 (stereo unspecified)	-2.1	2.0	1	1.6	x
SMILES	PostGolgi ctrl	E coli WT exp	PLAP activator	PostGolgi yeast	Ecoli tolC
COc1ccccc1N1CCN(Cc2ccccc2F)CC1	-1.3	5.0	1.3	36.2*	-19.0
COc1ccccc1N1CCN(Cc2c(F)cccc2F)CC1	3.7	1.0	1	-18.4	-9.6
C#CCN(C)C(C)Cc1ccccc1 (stereo unspecified)	x	x	x	x	3.9
CCOC(=O)/C(CCCN(CC)CC)=N\O	-3.0	-3.0	0.7	-4.1	-15.4
CCOC(=O)C1=C(N)OC2=C(C(=O)CCC2)C12C(=O)Nc1ccccc12 (stereo unspecified)	-1.8	-5.0	1	1.7	-2.0
CCn1nc(-c2cccs2)nc2c(=O)n(C)c(=O)nc1-2	99.7*	26.0	0.9	104.6*	97.5*
CCOC(=O)C1=C(N)OC2=C(C(=O)CCC2)C12C(=O)N1c3c(ccc(C)c32)C(C)=CC1(C)C (stereo unspecified)	19.7	-5.0	x	-0.8	70.0*
CC(c1ccccc1F)n1cc(C(=O)Nc2ccc3nc[nH]c3c2)nn1 (stereo unspecified)	30.4*	2.0	1.6	-3.1	-11.1
O=C(C1CC(=O)N(C2CCCCC2)C1)N1CCC2(CC1)OCCO2 (stereo unspecified)	4.0	-1.0	1.2	21.1	-7.6
Cc1ccc(N2C(=O)/C(=C/c3ccc(CN(CCC#N)S(C)(=O)=O)o3)C(=O)NC2=S)cc1	6.1	21.0	1.1	-4.5	x
